Laboratory results published in ChEMBL document CHEMBL5357066, “Development of Novel Membrane Disrupting Lipoguanidine Compounds Sensitizing Gram-Negative Bacteria to Antibiotics” (ACS Med Chem Lett, 2024).
In brackets after ≈: the same amount, converted by molar mass.

Experiments:
Pseudomonas aeruginosa [1] = assay: Antibacterial activity against Pseudomonas aeruginosa PAO1 assessed as bacterial growth inhibition incubated for overnight by microbroth dilution method; format: functional
How it was run: (§1)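 Broth microdilution in Tryptic Soy Broth. DMSO stocks were diluted in TSB as 2-fold series. Overnight TSB cultures were back-diluted to OD 0.01 and mixed 1:1 with compound. Incubation was overnight at 37 °C. MIC was the lowest concentration without visible growth (<0.1 OD600). DMSO vehicle was checked at equivalent concentrations.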

Pseudomonas aeruginosa [2] = assay: Synergistic antibacterial activity against Pseudomonas aeruginosa PAO1 assessed as novobiocin MIC at <=0.25 times MIC incubated for overnight by microbroth dilution checkerboard assay; format: functional
How it was run: (§2)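 Checkerboard microdilution in Tryptic Soy Broth, run like the MIC assay. Overnight TSB cultures were back-diluted to OD 0.01 and added 1:1 to the combined two-fold series of both agents, then incubated overnight at 37 °C. Growth/no-growth was called at <0.1 OD600. MICs alone were read on the same plates. FIC index came from the most synergistic well; three independent repeats, mean ± SD.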

Acinetobacter baumannii [3] = assay: Synergistic antibacterial activity against Acinetobacter baumannii ATCC 17978 assessed as novobiocin MIC at <=0.25 times MIC incubated for overnight by microbroth dilution checkerboard assay; format: functional
How it was run: (§3)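 Checkerboard microdilution under MIC conditions (TSB, overnight, 37 °C). Two-fold series of each agent were combined on one plate before bacteria were added, and single-agent MICs were measured on the same plate. FIC = sum of combination MIC/alone MIC for each agent, taken from the most synergistic well. Three independent repeats, mean ± SD. ≤0.5 was taken as strong synergy and 0.5–<1 as weak.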

Klebsiella pneumoniae [4] = assay: Antibacterial activity against ESBL Klebsiella pneumoniae NCTC 13368 assessed as bacterial growth inhibition incubated for overnight by microbroth dilution method
Escherichia coli [5] = assay: Synergistic antibacterial activity against Escherichia coli NCTC 12923 assessed as novobiocin MIC at <=0.25 times MIC incubated for overnight by microbroth dilution checkerboard assay; format: functional; how it was run: as §3
Escherichia coli [6] = assay: Synergistic antibacterial activity against Escherichia coli NCTC 12923 assessed as fold change in novobiocin MIC at <=0.25 times MIC incubated for overnight by microbroth dilution checkerboard assay relative to novobiocin alone; format: functional; how it was run: as §3
Escherichia coli [7] = assay: Synergistic antibacterial activity against Escherichia coli NCTC 12923 assessed as fold change in rifampicin MIC at <=0.25 times MIC incubated for overnight by microbroth dilution checkerboard assay relative to rifampicin alone; format: functional; how it was run: as §3
Klebsiella pneumoniae [8] = assay: Synergistic antibacterial activity against […] Klebsiella pneumoniae NCTC 13368 assessed as novobiocin MIC at <=0.25 times MIC incubated for overnight by microbroth dilution checkerboard assay; format: functional
How it was run: (§4)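 Checkerboard run under the MIC conditions (TSB, overnight, 37 °C). Antibiotic and lipoguanidine 2-fold series were combined on one plate before bacteria were added. Growth/no-growth was scored as for the MIC (<0.1 OD600). Single-agent MICs were measured on the same plates. Three independent repeats were done.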

Klebsiella pneumoniae [9] = assay: Synergistic antibacterial activity against Klebsiella pneumoniae NCTC 13368 assessed as rifampicin MIC at <=0.25 times MIC incubated for overnight by microbroth dilution checkerboard assay; format: functional; how it was run: as §3
Klebsiella pneumoniae [10] = assay: Antibacterial activity against Klebsiella pneumoniae M6 assessed as bacterial growth inhibition incubated for overnight by microbroth dilution method
Pseudomonas aeruginosa [11] = assay: Synergistic antibacterial activity against Pseudomonas aeruginosa NCTC 13437 assessed as fold change in rifampicin MIC at <=0.25 times MIC incubated for overnight by microbroth dilution checkerboard assay relative to rifampicin alone; format: functional; how it was run: as §2
Pseudomonas aeruginosa [12] = assay: Antibacterial activity against Pseudomonas aeruginosa NCTC 13437 assessed as bacterial growth inhibition incubated for overnight by microbroth dilution method; format: functional; how it was run: as §1
Escherichia coli [13] = assay: Synergistic antibacterial activity against Escherichia coli NCTC 12923 assessed as rifampicin MIC at <=0.25 times MIC incubated for overnight by microbroth dilution checkerboard assay; format: functional; how it was run: as §3
Pseudomonas aeruginosa [14] = assay: Synergistic antibacterial activity against Pseudomonas aeruginosa NCTC 13437 assessed as fold change in novobiocin MIC at <=0.25 times MIC incubated for overnight by microbroth dilution checkerboard assay relative to novobiocin alone; format: functional; how it was run: as §3
Erythrocyte = assay: Hemolytic activity in human Red blood cells at 512 microg/ml measured after 1 hrs by absorbance based assay; format: toxicity, cell-based; settings: dose 512 µg/ml
How it was run: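 Titrations in PBS were incubated with freshly collected human red blood cells for 1 h at 37 °C. Controls were 0.1% Triton-X-100 (full lysis) and PBS alone (no lysis). After centrifugation, supernatant OD550 was read. % haemolysis = (AP−AB)/(AC−AB)×100. Data are means and standard error of three biological replicates.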

Klebsiella pneumoniae [15] = assay: Synergistic antibacterial activity against Klebsiella pneumoniae M6 assessed as fold change in novobiocin MIC at <=0.25 times MIC incubated for overnight by microbroth dilution checkerboard assay relative to novobiocin alone; format: functional; how it was run: as §3
Acinetobacter baumannii [16] = assay: Antibacterial activity against Acinetobacter baumannii ATCC 17978 assessed as bacterial growth inhibition incubated for overnight by microbroth dilution method; format: functional; how it was run: as §1
Acinetobacter baumannii [17] = assay: Synergistic antibacterial activity against Acinetobacter baumannii AYE assessed as novobiocin MIC at <=0.25 times MIC incubated for overnight by microbroth dilution checkerboard assay; format: functional; how it was run: as §3
Pseudomonas aeruginosa [18] = assay: Synergistic antibacterial activity against Pseudomonas aeruginosa NCTC 13437 assessed as novobiocin MIC at <=0.25 times MIC incubated for overnight by microbroth dilution checkerboard assay; format: functional; how it was run: as §2
Pseudomonas aeruginosa [19] = assay: Synergistic antibacterial activity against Pseudomonas aeruginosa NCTC 13437 assessed as rifampicin MIC at <=0.25 times MIC incubated for overnight by microbroth dilution checkerboard assay; format: functional; how it was run: as §2
Acinetobacter baumannii [20] = assay: Synergistic antibacterial activity against Acinetobacter baumannii AYE assessed as rifampicin MIC at <=0.25 times MIC incubated for overnight by microbroth dilution checkerboard assay; format: functional; how it was run: as §3
Pseudomonas aeruginosa [21] = assay: Synergistic antibacterial activity against Pseudomonas aeruginosa PAO1 assessed as rifampicin MIC at <=0.25 times MIC incubated for overnight by microbroth dilution checkerboard assay; format: functional; how it was run: as §2
Klebsiella pneumoniae [22] = assay: Synergistic antibacterial activity against Klebsiella pneumoniae NCTC 13368 assessed as fold change in rifampicin MIC at <=0.25 times MIC incubated for overnight by microbroth dilution checkerboard assay relative to rifampicin alone; format: functional; how it was run: as §4
Acinetobacter baumannii [23] = assay: Synergistic antibacterial activity against Acinetobacter baumannii AYE assessed as fold change in rifampicin MIC at <=0.25 times MIC incubated for overnight by microbroth dilution checkerboard assay relative to rifampicin alone; format: functional; how it was run: as §3
Acinetobacter baumannii [24] = assay: Synergistic antibacterial activity against Acinetobacter baumannii ATCC 17978 assessed as fold change in novobiocin MIC at <=0.25 times MIC incubated for overnight by microbroth dilution checkerboard assay relative to novobiocin alone; format: functional; how it was run: as §3
Escherichia coli [25] = assay: Antibacterial activity against Escherichia coli NCTC 12923 assessed as bacterial growth inhibition incubated for overnight by microbroth dilution method; format: functional; how it was run: as §1
Klebsiella pneumoniae [26] = assay: Synergistic antibacterial activity against […] Klebsiella pneumoniae M6 assessed as novobiocin MIC at <=0.25 times MIC incubated for overnight by microbroth dilution checkerboard assay; format: functional; how it was run: as §4
Pseudomonas aeruginosa [27] = assay: Synergistic antibacterial activity against Pseudomonas aeruginosa PAO1 assessed as fold change in rifampicin MIC at <=0.25 times MIC incubated for overnight by microbroth dilution checkerboard assay relative to rifampicin alone; format: functional; how it was run: as §2
Acinetobacter baumannii [28] = assay: Synergistic antibacterial activity against Acinetobacter baumannii ATCC 17978 assessed as fold change in rifampicin MIC at <=0.25 times MIC incubated for overnight by microbroth dilution checkerboard assay relative to rifampicin alone; format: functional; how it was run: as §3
Klebsiella pneumoniae [29] = assay: Synergistic antibacterial activity against […] Klebsiella pneumoniae M6 assessed as rifampicin MIC at <=0.25 times MIC incubated for overnight by microbroth dilution checkerboard assay; format: functional; how it was run: as §4
Acinetobacter baumannii [30] = assay: Synergistic antibacterial activity against Acinetobacter baumannii AYE assessed as fold change in novobiocin MIC at <=0.25 times MIC incubated for overnight by microbroth dilution checkerboard assay relative to novobiocin alone; format: functional; how it was run: as §3
Acinetobacter baumannii [31] = assay: Antibacterial activity against Acinetobacter baumannii AYE assessed as bacterial growth inhibition incubated for overnight by microbroth dilution method; format: functional; how it was run: as §1
Pseudomonas aeruginosa [32] = assay: Synergistic antibacterial activity against Pseudomonas aeruginosa PAO1 assessed as fold change in novobiocin MIC at <=0.25 times MIC incubated for overnight by microbroth dilution checkerboard assay relative to novobiocin alone; format: functional; how it was run: as §2
Klebsiella pneumoniae [33] = assay: Synergistic antibacterial activity against Klebsiella pneumoniae NCTC 13368 assessed as fold change in novobiocin MIC at <=0.25 times MIC incubated for overnight by microbroth dilution checkerboard assay relative to novobiocin alone; format: functional; how it was run: as §3
Acinetobacter baumannii [34] = assay: Synergistic antibacterial activity against Acinetobacter baumannii ATCC 17978 assessed as rifampicin MIC at <=0.25 times MIC incubated for overnight by microbroth dilution checkerboard assay; format: functional; how it was run: as §3

## CCCCCCCCCCNC(=N)NCCCCNC(=N)N
Pseudomonas aeruginosa [1]
  MIC: 64 µg/mL (≈ 205 µM)
Pseudomonas aeruginosa [2]
  MIC: 4 µg/mL
Acinetobacter baumannii [3]
  MIC: 0.125 µg/mL
Klebsiella pneumoniae [4]
  MIC: > 128 µg/mL
Escherichia coli [5]
  MIC: 2 µg/mL
Escherichia coli [6]
  fold change (FC): >=4
Escherichia coli [7]
  fold change (FC): >=4
Klebsiella pneumoniae [8]
  MIC: 8 µg/mL
Klebsiella pneumoniae [9]
  MIC: ≤ 0.125 µg/mL
Klebsiella pneumoniae [10]
  MIC: > 128 µg/mL
Pseudomonas aeruginosa [11]
  fold change (FC): >=4
Pseudomonas aeruginosa [12]
  MIC: > 128 µg/mL
Escherichia coli [13]
  MIC: ≤ 0.125 µg/mL
Pseudomonas aeruginosa [14]
  fold change (FC): >=4
Erythrocyte
  Activity: Toxic
Klebsiella pneumoniae [15]
  fold change (FC): >=4
Acinetobacter baumannii [16]
  MIC: > 128 µg/mL
Acinetobacter baumannii [17]
  MIC: 0.125 µg/mL
Pseudomonas aeruginosa [18]
  MIC: 4 µg/mL
Pseudomonas aeruginosa [19]
  MIC: ≤ 0.125 µg/mL
Acinetobacter baumannii [20]
  MIC: ≤ 0.125 µg/mL
Pseudomonas aeruginosa [21]
  MIC: 2 µg/mL
Klebsiella pneumoniae [22]
  fold change (FC): >=4
Acinetobacter baumannii [23]
  fold change (FC): >=4
Acinetobacter baumannii [24]
  fold change (FC): >=4
Escherichia coli [25]
  MIC: 64 µg/mL (≈ 205 µM)
Klebsiella pneumoniae [26]
  MIC: 1 µg/mL
Pseudomonas aeruginosa [27]
  fold change (FC): >=4
Acinetobacter baumannii [28]
  fold change (FC): >=4
Klebsiella pneumoniae [29]
  MIC: ≤ 0.125 µg/mL
Acinetobacter baumannii [30]
  fold change (FC): >=4
Acinetobacter baumannii [31]
  MIC: > 128 µg/mL
Pseudomonas aeruginosa [32]
  fold change (FC): >=4
Klebsiella pneumoniae [33]
  fold change (FC): >=4
Acinetobacter baumannii [34]
  MIC: ≤ 0.125 µg/mL
